Test results: ChEMBL document CHEMBL1126041, “Leukotriene B4 receptor antagonists: the LY255283 series of hydroxyacetophenones” (J Med Chem, 1992)

Key:
[1] = target: Leukotriene B4 receptor (Homo sapiens) (UniProt Q9NPC1+Q15722); assay: Inhibition of [3H]LTB4 binding to leukotriene B4 receptor of human peripheral neutrophils (PMN) at a concentration of 0.1 uM.; format: protein assay
Summary of the method: (§1)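 Neutrophils isolated by Ficoll-Hypaque centrifugation, dextran 70 sedimentation and hypotonic lysis (≥90% neutrophils, ≥90% viable), 2 × 10^7 cells/mL in Hank's balanced salt solution with 0.1% ovalbumin. Compound in DMSO plus 2.65 nM [3H]LTB4 (stock), 10 min at 4 °C. Cells spun through dibutyl/dinonyl phthalate (7:2), pellet counted by scintillation. Triplicate incubations averaged. Reported as % inhibition of specific binding; nonspecific binding taken with >2000-fold excess unlabeled LTB4.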

[2] = target: Leukotriene B4 receptor 1 (Homo sapiens) (UniProt Q15722); assay: Inhibition of binding of [3H]LTB4 to the leukotriene B4 receptor of human peripheral neutrophils (PMN) at a concentration of 10 uM.; summary of the method: as §1
Chain of Leukotriene B4 receptor 1 (Homo sapiens) (Q15722 whole entry): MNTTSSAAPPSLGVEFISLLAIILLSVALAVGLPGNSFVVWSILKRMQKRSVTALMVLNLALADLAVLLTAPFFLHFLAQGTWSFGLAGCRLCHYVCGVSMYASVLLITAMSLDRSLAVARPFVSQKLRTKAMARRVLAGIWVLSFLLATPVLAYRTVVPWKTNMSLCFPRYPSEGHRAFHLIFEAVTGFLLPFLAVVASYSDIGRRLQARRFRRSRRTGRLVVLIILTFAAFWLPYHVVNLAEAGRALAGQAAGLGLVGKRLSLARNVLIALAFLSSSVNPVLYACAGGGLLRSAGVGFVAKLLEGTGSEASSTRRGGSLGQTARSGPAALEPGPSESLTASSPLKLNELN

[3] = target: Leukotriene B4 receptor 1 (Homo sapiens) (UniProt Q15722); assay: Inhibition of [3H]LTB4 binding to leukotriene B4 receptor from human peripheral neutrophils (PMN), at a concentration of 1 uM; summary of the method: as §1

Chain of Leukotriene B4 receptor (Homo sapiens) (Q15722 whole entry, looked up): as the sequence (Q15722 whole entry) above
Chain of Leukotriene B4 receptor (Homo sapiens) (Q9NPC1 whole entry, looked up): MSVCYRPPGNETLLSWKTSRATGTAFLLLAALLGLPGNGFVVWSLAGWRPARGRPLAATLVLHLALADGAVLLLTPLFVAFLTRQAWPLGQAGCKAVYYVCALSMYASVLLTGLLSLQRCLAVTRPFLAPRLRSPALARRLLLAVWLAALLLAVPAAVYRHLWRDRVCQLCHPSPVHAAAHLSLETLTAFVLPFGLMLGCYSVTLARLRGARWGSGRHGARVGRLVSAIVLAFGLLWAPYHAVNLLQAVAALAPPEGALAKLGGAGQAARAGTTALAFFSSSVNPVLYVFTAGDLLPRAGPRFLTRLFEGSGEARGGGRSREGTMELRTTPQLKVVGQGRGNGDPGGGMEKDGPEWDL

inhibition [1]: 16% | inhibition [2]: 95% | inhibition [3]: 66%
SMILES: CCc1cc(C(C)=O)c(O)cc1OCCCCCC(C)(C)c1nnn(C)n1
